Measurements taken from ChEMBL document CHEMBL1148584, “Effect of polyamine homologation on the transport and biological properties of heterocyclic amidines” (J Med Chem, 2006).

Assays:
CHO [1] = test: Cellular uptake in CHO cells at 50 uM; type: ADME, cell-based, Cricetulus griseus; conditions: chinese hamster
Procedure, shortened: (§1)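 CHO (RPMI 1640, 10% FCS, 2 mM aminoguanidine) and CHO-MG (plus L-proline) cells seeded at 2 × 10⁵ cells/mL. Conjugate added 24 h after seeding and cells harvested 24 h later, then washed in cold 0.14 M NaCl and sonicated in 0.2 N HClO₄. Supernatant analysed by ion-pair reversed-phase HPLC (n-octanesulfonate), expressed as nmol/mg protein; mean ± SD of three determinations.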

L1210 [2] = test: Intracellular level of spermidine in L1210 cells in the presence of DFMO at 25 uM; type: functional, cell-based; conditions: Mus musculus
Procedure, shortened: (§2)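 L1210 cells in RPMI 1640/10% FCS with 2 mM aminoguanidine, seeded at 4 × 10⁴ cells/mL. Conjugate, with or without 5 mM DFMO, added at seeding; cells cultured 48 h, washed in cold NaCl, and extracted with 0.2 N HClO₄. Conjugate and free putrescine, spermidine and spermine quantified by ion-pair HPLC (UV 254 nm, fluorescence ex 345/em 455 nm); normalised to protein. Student's t-test, p<0.05.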

L1210 [3] = test: Intracellular level of conjugate in L1210 cells in the absence of DFMO at 25 uM; type: functional, cell-based; conditions: Mus musculus; procedure, shortened: as §2
CHO-MG [4] = test: Cellular uptake in CHO-MG cells at 50 uM; type: ADME, cell-based, Cricetulus griseus; conditions: chinese hamster; procedure, shortened: as §1
L1210 [5] = test: Intracellular level of putrescine in L1210 cells in the absence of DFMO at 25 uM; type: functional, cell-based; conditions: Mus musculus; procedure, shortened: as §2
CHO-MG [6] = test: Inhibition of cell growth in CHO-MG cells in the presence of DFMO; type: functional, cell-based; conditions: Cricetulus griseus
Procedure, shortened: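 L1210 cells seeded at 5 × 10⁴ cells/mL with conjugate added at seeding; CHO/CHO-MG plated at 2 × 10³ cells/mL with conjugate added after overnight (24 h). 5 mM DFMO added together with conjugate; medium contains 2 mM aminoguanidine. After 48 h, growth read by MTT formazan absorbance at 540 nm. IC50 is 50% growth inhibition; mean of three determinations.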

Phosphodiesterase 1 = Phosphodiesterase 1 (Bos taurus, UniProt Q01061+P14100); test: Inhibition of bovine calmodulin-activated cAMP dependent phosphodiesterase; type: protein assay
Procedure, shortened: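 Crude bovine heart PDE preparation containing calmodulin and Ca²⁺ (0.2 milliunit). Incubated 20 min at 37 °C with 0.1 mM [8-³H]cAMP and graded drug concentrations in 30 mM Tris-HCl, 3 mM MgSO₄, 0.6 mM AMP. Stopped with ZnSO₄; Ba(OH)₂ precipitated AMP with BaSO₄; supernatant radioactivity counted. IC50 is the concentration giving 50% inhibition.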

L1210 [7] = test: Intracellular level of spermine in L1210 cells in the presence of DFMO at 25 uM; type: functional, cell-based; conditions: Mus musculus; procedure, shortened: as §2
L1210 [8] = test: Intracellular level of putrescine in L1210 cells in the presence of DFMO at 25 uM; type: functional, cell-based; conditions: Mus musculus; procedure, shortened: as §2
L1210 [9] = test: Intracellular level of spermine in L1210 cells in the absence of DFMO at 25 uM; type: functional, cell-based; conditions: Mus musculus; procedure, shortened: as §2
[10] = Selectivity for uptake CHO cell line over CHO-MG cell line at 50 uM; type: functional, Cricetulus griseus
Procedure, shortened: (§3)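 Ratio of intracellular conjugate level in CHO over CHO-MG cells. Both lines were exposed to conjugate 24 h after seeding at 2 × 10⁵ cells/mL, for 24 h with 2 mM aminoguanidine in the medium. Levels were measured by ion-pair HPLC of perchloric extracts and normalised to protein (nmol/mg).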

L1210 [11] = test: Intracellular level of conjugate in L1210 cells in the presence of DFMO at 25 uM; type: functional, cell-based; conditions: Mus musculus; procedure, shortened: as §2
L1210 [12] = test: Intracellular level of spermidine in L1210 cells in the absence of DFMO at 25 uM; type: functional, cell-based; conditions: Mus musculus; procedure, shortened: as §2
L1210 [13] = test: Intracellular level of conjugate in L1210 cells in the presence of DFMO at 50 uM; type: functional, cell-based; conditions: Mus musculus; procedure, shortened: as §2
L1210 [14] = test: Intracellular level of spermidine in L1210 cells in the presence of DFMO at 50 uM; type: functional, cell-based; conditions: Mus musculus; procedure, shortened: as §2
L1210 [15] = test: Intracellular level of spermine in L1210 cells in the absence of DFMO at 50 uM; type: functional, cell-based; conditions: Mus musculus; procedure, shortened: as §2
L1210 [16] = test: Intracellular level of putrescine in L1210 cells in the presence of DFMO at 50 uM; type: functional, cell-based; conditions: Mus musculus; procedure, shortened: as §2
L1210 [17] = test: Intracellular level of spermine in L1210 cells in the presence of DFMO at 50 uM; type: functional, cell-based; conditions: Mus musculus; procedure, shortened: as §2
L1210 [18] = test: Intracellular level of spermidine in L1210 cells in the absence of DFMO at 50 uM; type: functional, cell-based; conditions: Mus musculus; procedure, shortened: as §2
L1210 [19] = test: Intracellular level of conjugate in L1210 cells in the absence of DFMO at 50 uM; type: functional, cell-based; conditions: Mus musculus; procedure, shortened: as §2
L1210 [20] = test: Intracellular level of putrescine in L1210 cells in the absence of DFMO at 50 uM; type: functional, cell-based; conditions: Mus musculus; procedure, shortened: as §2
L1210 [21] = test: Intracellular level of spermidine in L1210 cells in the absence of DFMO at 10 uM; type: functional, cell-based; conditions: Mus musculus; procedure, shortened: as §2
CHO [22] = test: Cellular uptake in CHO cells at 10 uM; type: ADME, cell-based, Cricetulus griseus; conditions: chinese hamster; procedure, shortened: as §1
CHO-MG [23] = test: Cellular uptake in CHO-MG cells at 10 uM; type: ADME, cell-based, Cricetulus griseus; conditions: chinese hamster; procedure, shortened: as §1
L1210 [24] = test: Intracellular level of putrescine in L1210 cells in the absence of DFMO at 10 uM; type: functional, cell-based; conditions: Mus musculus; procedure, shortened: as §2
L1210 [25] = test: Intracellular level of spermine in L1210 cells in the absence of DFMO at 10 uM; type: functional, cell-based; conditions: Mus musculus; procedure, shortened: as §2
CHO-MG [26] = test: Selectivity for uptake in CHO cell line over CHO-MG cell line at 10 uM; type: functional, cell-based; conditions: Cricetulus griseus; procedure, shortened: as §3
L1210 [27] = test: Intracellular level of conjugate in L1210 cells in the absence of DFMO at 10 uM; type: functional, cell-based; conditions: Mus musculus; procedure, shortened: as §2
L1210 [28] = test: Intracellular level of conjugate in L1210 cells in the presence of DFMO at 10 uM; type: functional, cell-based; conditions: Mus musculus; procedure, shortened: as §2
CHO [29] = test: Cellular uptake in CHO cells at 5 uM; type: ADME, cell-based, Cricetulus griseus; conditions: chinese hamster; procedure, shortened: as §1
L1210 [30] = test: Intracellular level of spermine in L1210 cells in the presence of DFMO at 10 uM; type: functional, cell-based; conditions: Mus musculus; procedure, shortened: as §2
CHO-MG [31] = test: Cellular uptake in CHO-MG cells at 5 uM; type: ADME, cell-based, Cricetulus griseus; conditions: chinese hamster; procedure, shortened: as §1
L1210 [32] = test: Intracellular level of spermidine in L1210 cells in the presence of DFMO at 10 uM; type: functional, cell-based; conditions: Mus musculus; procedure, shortened: as §2
[33] = Selectivity for uptake in CHO cell line over CHO-MG cell line at 5 uM; type: functional, Cricetulus griseus; procedure, shortened: as §3

| SMILES | Drug uptake (CHO [1]) [nmol/mg] | Drug uptake (CHO-MG [4]) [nmol/mg] | IC50 (Phosphodiesterase 1) [µM] | Selectivity ratio [10] | Drug uptake (L1210 [13]) [nmol/mg] | Drug uptake (L1210 [14]) [nmol/mg] | Drug uptake (L1210 [15]) [nmol/mg] | Drug uptake (L1210 [16]) [nmol/mg] | Drug uptake (L1210 [17]) [nmol/mg] | Drug uptake (L1210 [18]) [nmol/mg] | Drug uptake (L1210 [19]) [nmol/mg] | Drug uptake (L1210 [20]) [nmol/mg] | Drug uptake (L1210 [21]) [nmol/mg] | Drug uptake (CHO [22]) [nmol/mg] | Drug uptake (CHO-MG [23]) [nmol/mg] | Drug uptake (L1210 [24]) [nmol/mg] | Drug uptake (L1210 [25]) [nmol/mg] | Ratio (CHO-MG [26]) | Drug uptake (L1210 [27]) [nmol/mg] | Drug uptake (L1210 [28]) [nmol/mg] | also measured |
| --- | --- | --- | --- | --- | --- | --- | --- | --- | --- | --- | --- | --- | --- | --- | --- | --- | --- | --- | --- | --- | --- |
| CNc1cccc2c1[C@H](C)C[C@]1(C)C(NCCCNCCCCN)=Nc3ccccc3[C@H]21 | 1.3 | 1.2 | 22 | 1 | – | – | – | – | – | – | – | – | – | – | – | – | – | – | – | – | Drug uptake (L1210 [2]): 1.5 nmol/mg; Drug uptake (L1210 [3]): 1.2 nmol/mg; Drug uptake (L1210 [5]): 1 nmol/mg; IC50 (CHO-MG [6]): > 100 µM; Drug uptake (L1210 [7]): 8.9 nmol/mg; Drug uptake (L1210 [8]): 0.02 nmol/mg; Drug uptake (L1210 [9]): 11 nmol/mg; Drug uptake (L1210 [11]): 1.3 nmol/mg; Drug uptake (L1210 [12]): 24 nmol/mg |
| CNc1ccc(C2c3ccccc3N=C(NCCCNCCCCN)C2(C)C)cc1 (stereo not given) | 1.2 | 1.7 | 64 | 0.7 | 0.62 | 2.4 | 9.2 | 0.08 | 8 | 15 | 0.77 | 1.1 | – | – | – | – | – | – | – | – | – |
| CNc1ccc(C2c3ccccc3N=C(NCCCCN)C2(C)C)cc1 (stereo not given) | 5.3 | 5.9 | 373 | 0.9 | 0.33 | 1.8 | 8.6 | 1 | 6.6 | 20 | 0.6 | 1.9 | – | – | – | – | – | – | – | – | – |
| NCCCCNC1=Nc2ccccc2CC1 | – | – | > 500 | – | – | – | – | – | – | – | – | – | 21 | 2.1 | 0.37 | 1.8 | 12.5 | 5.7 | 0.26 | 0.34 | Drug uptake (CHO [29]): 1.2 nmol/mg; Drug uptake (L1210 [30]): 16.5 nmol/mg; Drug uptake (CHO-MG [31]): 0.26 nmol/mg; Drug uptake (L1210 [32]): 0.94 nmol/mg; Selectivity ratio [33]: 4.6 |
| NCCCNCCCCNCCCNC1=Nc2ccccc2CC1 | – | – | > 500 | – | – | – | – | – | – | – | – | – | 8.1 | 0.029 | 0.022 | 0.33 | 13.9 | 1.3 | 1.5 | 2.4 | Drug uptake (CHO [29]): 0.029 nmol/mg; Drug uptake (L1210 [30]): 13.9 nmol/mg; Drug uptake (CHO-MG [31]): 0.029 nmol/mg; Drug uptake (L1210 [32]): 4.2 nmol/mg; Selectivity ratio [33]: 1 |
